Broadly, the T/C is the result in the treated group divided by that in the control group, in per cent.

Structures are written as SMILES.

The text below walks through data of ChEMBL document CHEMBL1125096, “Synthesis and antitumor activity of 9-[(carbamoyloxy)alkyl]anthracyclines: a novel class of anthracycline derivatives” (1990).

Common to all, as to type: functional, Mus musculus
Assay [1] concerns L1210 (1565). The assay can be described thus: Antitumor activity against L-1210 leukemia cell line in BDF1 mice after injecting 4 mg/kg intraperitoneal dose. In a few lines: (§1)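 Female BDF1 mice, five per dose group, inoculated ip with 10^5 viable L-1210 ascites cells. Dosing started the same day: ip, daily, five times a week for 4 weeks or until death. Vehicle was aqueous solution, or propylene glycol suspension if insoluble. Efficacy is expressed as T/C, the ratio of mean survival time of treated to untreated control mice. Survivors at 4 weeks counted as long-term.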

In assay [2] the test system is L1210 (1565). The assay can be described thus: Antitumor activity against L-1210 leukemia cell line in BDF1 mice after injecting 2 mg/kg intraperitoneal dose. In a few lines: as §1
Assay [3] has as its system L1210 (1565). The assay can be described thus: Antitumor activity against L-1210 leukemia cell line in BDF1 mice after injecting 0.125 mg/kg intraperitoneal dose. In a few lines: as §1
Assay [4] concerns L1210 (1565). The assay can be described thus: Antitumor activity against L-1210 leukemia cell line in BDF1 mice after injecting 1 mg/kg intraperitoneal dose. An outline of the steps: as §1
The test system of assay [5] is L1210 (1565). The assay can be described thus: Antitumor activity against L-1210 leukemia cell line in BDF1 mice after injecting 0.25 mg/kg intraperitoneal dose. In a few lines: as §1
The test system of assay [6] is L1210 (1565). Put plainly: Antitumor activity against L-1210 leukemia cell line in BDF1 mice after injecting 16 mg/kg intraperitoneal dose. In a few lines: as §1
For assay [7], the system named is L1210 (1565). Put plainly: Antitumor activity against L-1210 leukemia cell line in BDF1 mice after injecting 0.5 mg/kg intraperitoneal dose. An outline of the steps:
as §1

Assay [8] concerns L1210 (1565). The assay can be described thus: Antitumor activity against L-1210 leukemia cell line in BDF1 mice after injecting 0.05 mg/kg intraperitoneal dose. An outline of the steps: as §1

In the case of `CC1OC(O[C@H]2C[C@](O)(COC(=O)Nc3ccc([N+](=O)[O-])cc3)Cc3c(O)c4c(c(O)c32)C(=O)c2ccccc2C4=O)CC(N)C1O.Cl` (some centres undefined), the T/C in the assay on L1210 (1565) [1] amounted to 210%.

Take `C[C@@H]1O[C@@H](O[C@H]2C[C@](O)(COC(=O)Nc3ccccc3)Cc3c(O)c4c(c(O)c32)C(=O)c2ccccc2C4=O)C[C@@H](N)[C@@H]1O.Cl` (stereo in doubt; 8a): in the assay on L1210 (1565) [2] (2 mg/kg), the T/C stood at 380%.

In the assay on L1210 (1565) [2], `COc1ccc(NC(=O)OC[C@]2(O)Cc3c(O)c4c(c(O)c3[C@@H](OC3CC(N)C(O)C(C)O3)C2)C(=O)c2ccccc2C4=O)cc1.Cl` (some centres undefined) displayed a T/C of 230%.

On to `C[C@@H]1OC(O[C@H]2C[C@](O)([C@H](C)OC(=O)Nc3ccccc3)Cc3c(O)c4c(c(O)c32)C(=O)c2ccccc2C4=O)C[C@H](N)[C@H]1O.Cl` (some centres undefined), for which the T/C in the assay on L1210 (1565) [3] is recorded as 400%.

As for `C[C@H]1C[C@H](N)C[C@H](O[C@H]2C[C@](O)(COC(=O)Nc3ccccc3)Cc3c(O)c4c(c(O)c32)C(=O)c2ccccc2C4=O)O1.Cl`, the T/C in the assay on L1210 (1565) [2] stood at 500%.

As for `CC1OC(O[C@H]2C[C@](O)(COC(=O)Nc3ccc(Cl)cc3)Cc3c(O)c4c(c(O)c32)C(=O)c2ccccc2C4=O)CC(N)C1O.Cl` (some centres undefined), the T/C in the assay with L1210 (1565) [2] was determined as 370%.

In the case of `CNC(=O)OC[C@]1(O)Cc2c(O)c3c(c(O)c2[C@@H](OC2CC(N)C(O)C(C)O2)C1)C(=O)c1ccccc1C3=O.Cl` (some centres undefined), the T/C with L1210 (1565) [1] was 280%.

In the assay with L1210 (1565) [4], `CC1OC(O[C@H]2C[C@](O)([C@@H](C)OC(=O)Nc3ccccc3)Cc3c(O)c4c(c(O)c32)C(=O)c2ccccc2C4=O)CC(N)C1O.Cl` (some centres undefined) returned a T/C of 280%.

With `C[C@@H]1OC(O[C@H]2C[C@](O)([C@@H](C)OC(=O)Nc3ccccc3)Cc3c(O)c4c(c(O)c32)C(=O)c2ccccc2C4=O)C[C@H](N)[C@@H]1O.Cl` (some centres undefined), the T/C in the assay with L1210 (1565) [5] stood at 420%.

In turn, `CC1OC(O[C@H]2C[C@](O)(COC(=O)Nc3ccccc3)Cc3c(O)c4c(c(O)c32)C(=O)c2ccccc2C4=O)CC(N)C1OCc1ccccc1.Cl` (some centres undefined) gave a T/C in the assay on L1210 (1565) [6] of 470%.

`CO[C@H]1[C@H](N)C[C@H](O[C@H]2C[C@](O)(COC(=O)Nc3ccccc3)Cc3c(O)c4c(c(O)c32)C(=O)c2ccccc2C4=O)O[C@H]1C.Cl` (stereo in doubt; 19) returned a T/C in the assay with L1210 (1565) [2] (2 mg/kg) of 230%.

For `COc1cccc2c1C(=O)c1c(O)c3c(c(O)c1C2=O)C[C@@](O)(C(C)=O)C[C@@H]3O[C@H]1C[C@H](N)[C@H](O)[C@H](C)O1.Cl` [DAUNORUBICIN HYDROCHLORIDE], the T/C in the assay on L1210 (1565) [7] was determined as 290%.

With `COc1cccc2c1C(=O)c1c(O)c3c(c(O)c1C2=O)C[C@@](O)(C(=O)CO)C[C@@H]3O[C@H]1C[C@H](N)[C@H](O)[C@H](C)O1.Cl` [DOXORUBICIN HYDROCHLORIDE], in the assay with L1210 (1565) [2], the T/C turned out to be 330%.

In turn, `CC(=O)[C@]1(O)Cc2c(O)c3c(c(O)c2[C@@H](O[C@H]2C[C@@H](N)[C@H](O)[C@H](C)O2)C1)C(=O)c1ccccc1C3=O.Cl` yielded a T/C with L1210 (1565) [8] of 230%.
